Data taken from ChEMBL document CHEMBL1146638, “Chemical basis for the biological activity of imexon and related cyanoaziridines” (J Med Chem, 2004).
Where “and” joins values, the source holds several entries; their conditions need not be identical. Equal entries are not always repeated.

Legend:
[1] = system: L1210; test: Cytotoxicity against sensitive L1210 murine leukemia cells by MTT assay; type: functional, cell-based, Mus musculus
Procedure, shortened: (§1)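 Murine L1210 leukemia cells, drug-sensitive and multidrug-resistant (MDR) sublines, tested in culture. Viability read by MTT assay. Values reported as IC50 in µM.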

[2] = system: RPMI-8226; test: Cytotoxicity against sensitive human myeloma 8226/S cells by MTT assay
[3] = system: L1210; test: Cytotoxicity against multidrug resistant (MDR) L1210 murine leukemia cells by MTT assay; type: functional, cell-based, Mus musculus; procedure, shortened: as §1

Question: For `C[N+](C)(C)C(CSCC(C#N)NC(=O)Nc1ccccc1)C(=O)[O-]` (stereo not drawn), which IC50 ([1]; Mus musculus, L1210) is on record?
Answer: The IC50 was 73.9 µM.

Question: What about the IC50 [2] of the same compound?
Answer: Its IC50 is 44.9 µM.

Question: And the IC50 ([3]; Mus musculus, L1210)?
Answer: Its IC50 is greater than 500 µM.

Question: With `O=C(Nc1ccccc1)N1CC1` as the compound, how does the IC50 ([3]; l1210) read?
Answer: Its IC50 is 5.8 µM and 28.4 µM.

Question: With `CC(=O)NC(CSCC1NC(=O)NC1=O)C(=O)O` (stereo not drawn) as the compound, how does the IC50 ([1]; Mus musculus, L1210) read?
Answer: The IC50 was 73.7 µM.

Question: What about the IC50 [2] of the same compound?
Answer: Its IC50 is 56.3 µM.

Question: What about the IC50 ([3]; Mus musculus, L1210) of the same compound?
Answer: Its IC50 is 116 µM.

Question: For `N#CC1CN1C(=O)Nc1ccccc1` (stereo not drawn), which IC50 ([1]; l1210) is on record?
Answer: Its IC50 is 38.4 µM.

Question: And the IC50 ([3]; l1210)?
Answer: The IC50 was 41.2 µM.

Question: For `NC(=O)N1CC1C1=NC(C(=O)O)CS1` (stereo not drawn), which IC50 ([1]; Mus musculus, L1210) is on record?
Answer: Its IC50 is greater than 500 µM.

Question: And the IC50 ([3]; Mus musculus, L1210)?
Answer: The IC50 was greater than 500 µM.

Question: For `N#CC1CN1C(N)=O` (stereo not drawn), which IC50 ([1]; Mus musculus, L1210) is on record?
Answer: The IC50 was greater than 500 µM.

Question: And the IC50 [2]?
Answer: The IC50 was greater than 500 µM.

Question: And the IC50 ([3]; Mus musculus, L1210)?
Answer: Its IC50 is greater than 500 µM.

Question: With `O=C(O)C1CSC(C2CN2)=N1` (stereo not drawn) as the compound, how does the IC50 ([1]; Mus musculus, L1210) read?
Answer: The IC50 was greater than 500 µM.

Question: And the IC50 ([3]; Mus musculus, L1210)?
Answer: The IC50 was greater than 500 µM.

Question: Which results are given for `N#CC1CN1` (stereo not drawn)?
Answer: IC50 ([1]; Mus musculus, L1210): > 500 µM; IC50 ([3]; Mus musculus, L1210): > 500 µM

Question: Which IC50 ([1]; Mus musculus, L1210) does the source give for `CNC(=O)N1CC1C#N` (stereo not drawn) here?
Answer: The IC50 was 25.1 µM.

Question: And the IC50 [2]?
Answer: The IC50 was 15.5 µM.

Question: And the IC50 ([3]; Mus musculus, L1210)?
Answer: Its IC50 is 36.7 µM.

Question: Which results are given for `CNC(=O)N1CC1C1=NC(C(=O)O)CS1` (stereo not drawn)?
Answer: IC50 ([1]; Mus musculus, L1210): > 500 µM; IC50 ([3]; Mus musculus, L1210): > 500 µM
